SENP8 block-1: human SENP8 protease inhibitors, primary screen, biochemical, fluorescence, Nedd8 protein substrate, uHTS. Sentrin-specific protease 8 (Homo sapiens), Q96LD8. recombinant SENP8. inhibition, % at 20 µM. actives 0.64% (n = 360,000). AID 602440, 2012; in the data active = inhibition mostly above about 40%, no sharp cut-off; inactive = mostly below about 27%
Target sequence (Q96LD8 whole entry, looked up): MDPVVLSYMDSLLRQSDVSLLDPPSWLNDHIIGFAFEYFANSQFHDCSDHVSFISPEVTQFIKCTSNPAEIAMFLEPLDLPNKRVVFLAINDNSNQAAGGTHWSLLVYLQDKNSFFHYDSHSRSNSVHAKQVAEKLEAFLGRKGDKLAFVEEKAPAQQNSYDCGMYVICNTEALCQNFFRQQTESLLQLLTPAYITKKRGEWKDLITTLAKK
SENP8 block-2: SENP8 protease inhibitors, primary screen, biochemical, luminescence | Sentrin-specific protease 8 (Homo sapiens), Q96LD8 | purified SENP8, Z-RLRGG-aminoluciferin cleavage | actives 1.2% (n = 330,000) | inhibition, % at 10 µM; in the data active = inhibition above about 50%
SENP1 FRET inh: human SENP1 catalytic domain inhibitors, primary screen, biochemical, FRET, uHTS; Sentrin-specific protease 1 (Homo sapiens), Q9P0U3; recombinant SENP1 catalytic domain, CyPet-SUMO1-YPet FRET cleavage; inhibition, % at 10 µM; actives 0.21% (n = 360,000); AID 624204, 2012;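 active = inhibition at least 30% at 10 µM, raw YFP signal under a set limit, fluorescence ratio 0.5 to 1.5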
Target sequence (Q9P0U3 419-644 limits assumed): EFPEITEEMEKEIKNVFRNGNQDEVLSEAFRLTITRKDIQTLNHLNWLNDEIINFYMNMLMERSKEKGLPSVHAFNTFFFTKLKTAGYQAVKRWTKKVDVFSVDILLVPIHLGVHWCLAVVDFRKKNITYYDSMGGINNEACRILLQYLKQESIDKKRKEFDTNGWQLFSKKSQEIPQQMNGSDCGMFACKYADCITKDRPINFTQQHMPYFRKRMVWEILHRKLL
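system = hSENP1 catalytic domain, recombinant | reagent = SFCypet-SUMO1-SFYpet substrate at 25 nM | doses = one dose per compound, 10 µM, 0.5% DMSO | incubation = enzyme reaction for 50 min at room temperature, dark | measured by = FRET, CFP and YFP emission | controls = no-enzyme low, enzyme-DMSO high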
Platelet DG rel: inhibitors of platelet dense granule secretion, primary screen, cell-based, MLPCN, human platelets; actives 0.22% (n = 300,000); human platelet-rich plasma, SFLLRN dense granule ATP release, luminescence; inhibition, %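 (compounds screened at 7.5 µM in platelet-rich plasma)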;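 active = mean replicate score, as percent of positive control, at or above 50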
SENP6 inh: SENP6 protease inhibitors, primary screen, biochemical, luminescence, uHTS | Sentrin-specific protease 6 (Homo sapiens), Q9GZR1 | Recombinant SENP6 catalytic domain, aminoluciferin luminescence | inhibition, % at 10 µM | actives 1.8% (n = 330,000);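 active = inhibition above about 50% at the single tested dose, limit read from the data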
SENP7 block: SENP7 protease inhibitors, primary screen, biochemical, luminescence, uHTS. Sentrin-specific protease 7 (Homo sapiens), Q9BQF6. recombinant SENP7, Z-RLRGG-aminoluciferin luminescence, 40 min. inhibition, % at 5 µM. actives 1.5% (n = 330,000). AID 434973, 2010;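 active = inhibition above about 50% at the single test dose, limit read from the data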
SENP8 confirm: SENP8 protease inhibitors, retest, confirmation, biochemical, luminescence, single concentration | shares compounds with SENP7 block | inhibition, % at 12.5 µM | actives 40% (n = 6,200) | Recombinant SENP8, Z-RLRGG-aminoluciferin luminescence, 60 min;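 active = mean inhibition across replicates above about 50%, limit read from the data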
SENP6 confirm: SENP6 protease inhibitors, confirmation, biochemical, luminescence, single concentration. actives 58% (n = 6,200). shares compounds with SENP7 block. recombinant SENP6, Z-RLRGG-aminoluciferin luminescence. inhibition, % at 12.5 µM
SENP7 confirm: SENP7 protease inhibitors, retest, confirmation, biochemical, luminescence, single concentration; inhibition, % at 12.5 µM; AID 488917, 2010; shares compounds with SENP7 block; actives 69% (n = 6,200); recombinant SENP7, Z-RLRGG-aminoluciferin luminescence, 40 min
Casp3 select: caspase-3 protease inhibitors, confirmation, selectivity assay for SENP inhibitor project, biochemical, single concentration. shares compounds with SENP7 block. purified caspase-3, Z-DEVD-aminoluciferin luminescence, 60 min. inhibition, % at 12.5 µM. actives 60% (n = 6,200);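 active = mean inhibition above about 50%, limit read from the data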
Target sequence (P42574 28-227 limits assumed): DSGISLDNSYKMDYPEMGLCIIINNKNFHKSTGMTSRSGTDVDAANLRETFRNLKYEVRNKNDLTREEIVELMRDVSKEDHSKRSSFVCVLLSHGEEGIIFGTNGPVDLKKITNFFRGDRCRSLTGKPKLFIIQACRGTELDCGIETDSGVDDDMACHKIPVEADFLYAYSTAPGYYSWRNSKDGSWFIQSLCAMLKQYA
SENP luc ctr: counter-screen for SENP inhibitors: luminescence interference; Pre-incubated SENP8/Z-RLRGG-aminoluciferin, luciferase luminescence interference; shares compounds with SENP7 block; actives 39% (n = 6,200); AID 488919; inhibition, % at 12.5 µM;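 active = mean inhibition above about 50% when retested at one dose, limit read from the data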
Numbers stand for hits; n = inactive; x = no result shown. Compounds with a hit are over-represented: about 2.6% of the library has one in this group of screens.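 The calls were made as follows, unless noted: active = mean inhibition above about 50% in the one-dose retest (limit read from the data); inactive = the rest.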

SMILES	SENP8 block-1	SENP8 block-2	SENP1 FRET inh	Platelet DG rel	SENP6 inh	SENP7 block	SENP8 confirm	SENP6 confirm	SENP7 confirm	Casp3 select	SENP luc ctr
Clc1ccc(N2O[C@H]3C=C[C@@H]2C3)nc1	n	x	n	x	x	x	x	x	x	x	x
O=C(O)c1ccc(N/N=C/c2cn(Cc3ccccc3F)c3ccccc23)cc1	n	87.9	n	n	84.3	n	96.1	95.3	98.9	n	n
CCOC(=O)N1CCN(C(=O)c2noc3c2COc2ccccc2-3)CC1	n	n	n	n	61	54	n	n	78	75	n
CCc1ccc(NC(=O)COc2ccc(Br)cn2)cc1	n	n	n	n	n	n	x	x	x	x	x
COc1ccc(-n2c(C)nn(C)c2=O)cc1	n	n	n	n	n	n	x	x	x	x	x
Cc1ccc(-c2nc3cc(NC(=O)C(C)C)ccc3o2)cc1C	n	92	n	n	95	98	n	n	n	77	n
O=C(Nc1ccc2c(c1)OCO2)c1ccc(Cl)nc1	n	n	n	n	n	n	x	x	x	x	x
OC1CCCN(Cc2nc(Cc3ccccc3Cl)no2)C1 (stereo not given)	n	n	n	n	n	n	x	x	x	x	x
CC(=O)N(C)c1ccc(N=NC2C(=O)N(C(N)=S)N=C2C)cc1 (stereo not given)	n	77	n	n	n	80	86	84	97	95	87
O=C(c1cc2c(s1)CCCC2)N1CCN(Cc2ccc3c(c2)OCO3)CC1	n	n	n	n	n	n	x	x	x	x	x
Cc1ccc(C(=O)ONc2ccc(N=O)cc2)cc1	n	98	n	59	96	100	n	101	104	90	n
COc1ccc([C@H]2Cc3cc(O)cc(O)c3C(=O)O2)cc1O	n	88	n	x	95	90	89	88	98	90	91
O=c1oc(-c2cccc([N+](=O)[O-])c2)nc2ccccc12	n	n	n	n	n	n	x	x	x	x	x
O=c1oc2cc(O)ccc2cc1-c1ccccc1	n	91	n	n	90	88	94	94	99	92	92
COc1ccc(NC(=O)c2cc3ccccc3cc2O)cc1	n	n	n	n	51.2	n	n	n	88.0	n	n
Cc1ccc(C(=O)N/C(=C\c2cccs2)C(=O)N2CCN(C)CC2)cc1C	n	n	n	n	n	n	x	x	x	x	x
O=C(Nc1cccnc1)c1noc2c1CCCC2	n	n	n	n	n	n	x	x	x	x	x
CC(=O)[C@@H]1[C@@H]2C(=O)N(Cc3ccccc3)C(=O)[C@@H]2C2c3ccccc3C=CN21 (stereo not given in full)	n	n	n	n	n	n	x	x	x	x	x
CC1=CCC(COC(=O)Nc2ccccc2)CC1 (stereo not given)	n	80	n	n	82	89	86	90	99	75	81
CCCCc1nc2cc(C(=O)NC3CCOC(C)(C)C3)ccc2o1 (stereo not given)	n	n	n	n	n	80	n	n	n	n	n
O=C(Nc1ccccc1)OCC1CCCN2CCCCC12 (stereo not given)	n	n	n	n	n	n	x	x	x	x	x
CC1(C)CC2(C)OC2C2(C1)N=NC(=Nc1ccccc1)O2 (stereo not given)	n	x	n	x	x	x	x	x	x	x	x
O=C(Nc1ccc2[nH]ccc2c1)c1ccccc1	n	n	n	n	n	n	x	x	x	x	x
Cc1c(NC(=O)c2ccc(NC(=O)C3CC3)cc2)cccc1C(=O)O	n	n	n	n	53	57	n	n	77	n	n
CC(=O)Nc1ccc(C(=O)COC(=O)C2CC2)c(F)c1	n	n	n	x	n	n	x	x	x	x	x
SMILES	SENP8 block-1	SENP8 block-2	SENP1 FRET inh	Platelet DG rel	SENP6 inh	SENP7 block	SENP8 confirm	SENP6 confirm	SENP7 confirm	Casp3 select	SENP luc ctr
CC(C)(C)n1nnnc1C(c1ccccc1)N1CCN(C(=O)C2CCCO2)CC1 (stereo not given)	n	x	n	x	x	x	x	x	x	x	x
O=C(NC1CCCCC1)c1n[nH]c2c1CCCCC2	n	84	n	x	89	90	86	86	97	94	73
O=C(CCCN1C(=O)/C(=C/c2ccccc2)SC1=S)Nc1ccc(C(=O)O)c(O)c1	n	72.6	n	n	79.0	n	73.2	72.0	83.5	n	76.4
O=C(Nc1ncc([N+](=O)[O-])s1)c1cccs1	n	96	n	n	97	99	96	98	103	98	98
O=C1NC[C@@H](CCCCN2CCN(CC3CCCCC3)C(=O)C2=O)N(CC2CCCCC2)C1=O	n	x	n	x	x	x	x	x	x	x	x
CCCN1CCN(C(=O)c2noc3c2COc2ccc(C)cc2-3)CC1	n	n	n	n	n	n	x	x	x	x	x
c1ccc2c(c1)oc1c(Nc3ccc4c(c3)OCCO4)ncnc12	n	84.7	n	n	92.5	91.9	n	79.2	90.0	59.9	n
COc1ccc2nc(NC(=O)c3cccs3)sc2c1	n	94	n	n	96	97	n	n	n	n	n
O=S1(=O)CC/C(=N/Nc2ccccn2)c2cc(F)ccc21	n	n	n	n	n	63	n	n	n	n	n
CC(=O)N(C)C1=C(N2CCOCC2)C(=O)c2ccccc2C1=O	n	n	n	n	n	n	x	x	x	x	x
COc1ccccc1Nc1nnc(C)c(=O)[nH]1	n	n	n	n	n	n	x	x	x	x	x
O=C1C(Cl)=C(N2CCCCCC2)C(=O)N1c1ccc(Cl)cc1	n	n	n	n	n	n	x	x	x	x	x
CCCCc1c(-c2ccc(OC)cc2)ncn1CCc1ccccc1OC	n	x	n	x	x	x	x	x	x	x	x
Cc1ccc(NC(=O)COc2ccccc2[N+](=O)[O-])nc1	n	n	n	n	72	70	n	n	81	79	n
O=C(Nc1ccc(NC(=O)C2CC2)cn1)c1ccccc1Cl	n	n	n	x	n	n	x	x	x	x	x
